Results reported in ChEMBL document CHEMBL2146380, “Uncoupling and antioxidant effects of ursolic acid in isolated rat heart mitochondria” (J Nat Prod, 2011).
Converted amounts (≈) assume the structure as drawn. The source made the active and inactive calls. No cut-off for these calls is given here.

What was measured:
Assay type in all cases: functional
Rattus norvegicus [1] = species on record: Rattus norvegicus; assay: Effect on mitochondrial respiratory chain in Wistar rat heart mitochondria assessed as respiratory control index using palmitoyl-L-carnitine and malate as substrate (reference value: 5.2+/-0.4)
Summary of the method: (§1)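 Isolated male Wistar rat heart mitochondria at 0.5 mg protein/mL. O2 uptake was recorded by Clark electrode at 37 C in pH 7.1 imidazole/taurine/MES medium (3 mM KH2PO4, 0.1 μM free Ca2+). Substrates were 6 mM pyruvate + 6 mM malate, 12 mM succinate + 2 mM amytal, or 9 μM palmitoyl-L-carnitine + 0.24 mM malate. Sequence: State 2 (V0), then 1 mM ADP (State 3), then 32 μM cytochrome c. RCI = VADP/V0. Rates in nmol O/min/mg; n = 3–4.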

Rattus norvegicus [2] = species on record: Rattus norvegicus; assay: Effect on mitochondrial respiratory chain in Wistar rat heart mitochondria assessed as state 3 respiratory rate using palmitoyl-L-carnitine and malate as substrate at 5 ng/mL; summary of the method: as §1
Rattus norvegicus [3] = species on record: Rattus norvegicus; assay: Effect on mitochondrial respiratory chain in Wistar rat heart mitochondria assessed as state 2 respiratory rate per mg protein using succinate and amytal sodium as substrate at 1.6 ng/mL; summary of the method: as §1
Rattus norvegicus [4] = species on record: Rattus norvegicus; assay: Effect on mitochondrial respiratory chain in rat heart mitochondria assessed as stimulation of state 2 respiration rate 293 ng/mL
Rattus norvegicus [5] = species on record: Rattus norvegicus; assay: Effect on mitochondrial respiratory chain in Wistar rat heart mitochondria assessed as state 2 respiratory rate using palmitoyl-L-carnitine and malate as substrate at 5 ng/mL; summary of the method: as §1
Rattus norvegicus [6] = species on record: Rattus norvegicus; assay: (§2) Effect on mitochondrial respiratory chain in Wistar rat heart mitochondria assessed as increase in state 2 respiratory rate using pyruvate and malate as substrate; summary of the method: as §1
[7] = as §2; summary of the method: as §1
Rattus norvegicus [8] = species on record: Rattus norvegicus; assay: Effect on mitochondrial respiratory chain in rat heart mitochondria assessed as stimulation of state 2 respiration rate 449 ng/mL
Rattus norvegicus [9] = species on record: Rattus norvegicus; assay: Effect on mitochondrial respiratory chain in Wistar rat heart mitochondria assessed as increase in state 2 respiratory rate per mg protein using succinate and amytal sodium as substrate at 1.6 ng/mL; summary of the method: as §1
Rattus norvegicus [10] = species on record: Rattus norvegicus; assay: Effect on mitochondrial respiratory chain in rat heart mitochondria assessed as stimulation of state 2 respiration rate 7 ng/mL
Rattus norvegicus [11] = species on record: Rattus norvegicus; assay: Effect on mitochondrial respiratory chain in Wistar rat heart mitochondria assessed as respiratory rate per mg protein using succinate and amytal sodium as substrate in presence of ADP (reference value: 606+/-108 nmol/min); summary of the method: as §1
Rattus norvegicus [12] = species on record: Rattus norvegicus; assay: Effect on mitochondrial respiratory chain in rat heart mitochondria assessed as stimulation of state 2 respiration rate 26 ng/mL
Rattus norvegicus [13] = species on record: Rattus norvegicus; assay: Antioxidant activity in Wistar rat heart mitochondria assessed as reduction in H2O2 production at 1.6 ng/mL by Amplex red based fluorimetric analysis; set-up: scale not given: the % may be the effect or the level left
Summary of the method: (§3)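 Male Wistar rat heart mitochondria (0.25 mg/mL) incubated 7 min at 37 C in respiration medium with 6 mM each pyruvate and malate plus 16 ng/mL antimycin A. CCCP (1 μM) was the uncoupler reference. Then 5 μM Amplex Red and 2 U/mL horseradish peroxidase were added; fluorescence at ex 544/em 590 nm, calibrated with known H2O2; n = 3.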

Rattus norvegicus [14] = species on record: Rattus norvegicus; assay: Effect on mitochondrial respiratory chain in Wistar rat heart mitochondria assessed as ratio of respiratory rate in presence of ADP and cytochrome C to respiratory rate in presence of ADP using pyruvate and malate as substrate (reference value: 1.6+/-0.2); summary of the method: as §1
Rattus norvegicus [15] = species on record: Rattus norvegicus; assay: Effect on mitochondrial respiratory chain in Wistar rat heart mitochondria assessed as increase in complex-1 dependent state 2 respiratory rate per mg protein using pyruvate and malate as substrate at 5 ng/mL; summary of the method: as §1
Rattus norvegicus [16] = species on record: Rattus norvegicus; assay: Effect on mitochondrial respiratory chain in Wistar rat heart mitochondria assessed as state 3 respiratory rate using succinate and amytal sodium as substrate at 5 ng/mL; summary of the method: as §1
Rattus norvegicus [17] = species on record: Rattus norvegicus; assay: Effect on mitochondrial respiratory chain in Wistar rat heart mitochondria assessed as respiratory control index using succinate and amytal sodium as substrate (reference value: 2.5+/- 0.1); summary of the method: as §1
Rattus norvegicus [18] = species on record: Rattus norvegicus; assay: Effect on mitochondrial respiratory chain in Wistar rat heart mitochondria assessed as increase in complex-1 dependent state 2 respiratory rate per mg protein using pyruvate and malate as substrate at 1.6 ng/mL; summary of the method: as §1
Rattus norvegicus [19] = species on record: Rattus norvegicus; assay: Effect on mitochondrial respiratory chain in Wistar rat heart mitochondria assessed as state 2 respiratory rate using palmitoyl-L-carnitine and malate as substrate at 1.6 ng/mL; summary of the method: as §1
Rattus norvegicus [20] = species on record: Rattus norvegicus; assay: Effect on mitochondrial respiratory chain in Wistar rat heart mitochondria assessed as increase in state 2 respiratory rate using palmitoyl-L-carnitine and malate as substrate at 1.6 ng/mL; summary of the method: as §1
Rattus norvegicus [21] = species on record: Rattus norvegicus; assay: Antioxidant activity in Wistar rat heart mitochondria assessed as reduction in H2O2 production at 5 ng/mL by Amplex red based fluorimetric analysis; set-up: scale not given: the % may be the effect or the level left; summary of the method: as §3
Rattus norvegicus [22] = species on record: Rattus norvegicus; assay: Effect on mitochondrial respiratory chain in Wistar rat heart mitochondria assessed as respiratory rate per mg protein using pyruvate and malate as substrate in presence of ADP (reference value: 389+/-40 nmol/min); summary of the method: as §1
Rattus norvegicus [23] = species on record: Rattus norvegicus; assay: Effect on basal respiration rate in Wistar rat heart mitochondrial respiratory chain using pyruvate and malate as substrate at 0.4 to 1.2 ng/mL; conditions: Mitochondria
Summary of the method: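 Clark-type electrode oxygen uptake at 37 C, pH 7.1 imidazole/taurine/MES medium with 3 mM KH2PO4, 0.1 μM free Ca2+. Substrates 6 mM pyruvate + 6 mM malate; compound at 0.4, 0.8, 1.2 ng/mL; State 2 (V0) rate registered, nmol O/min/mg protein.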

Rattus norvegicus [24] = species on record: Rattus norvegicus; assay: Effect on mitochondrial respiratory chain in Wistar rat heart mitochondria assessed as state 2 respiratory rate per mg protein using succinate and amytal sodium as substrate at 5 ng/mL; summary of the method: as §1
Rattus norvegicus [25] = species on record: Rattus norvegicus; assay: Effect on mitochondrial respiratory chain in Wistar rat heart mitochondria assessed as ratio of respiratory rate in presence of ADP and cytochrome c to respiratory rate in presence of ADP using succinate and amytal sodium as substrate (reference value: 1.8+/- 0.1); summary of the method: as §1
Rattus norvegicus [26] = species on record: Rattus norvegicus; assay: Effect on mitochondrial respiratory chain in Wistar rat heart mitochondria assessed as increase in state 2 respiration rate using pyruvate and malate as substrate at 50 to 200 ng/mL; summary of the method: as §1
Rattus norvegicus [27] = species on record: Rattus norvegicus; assay: Effect on mitochondrial respiratory chain in Wistar rat heart mitochondria assessed as respiratory control index using pyruvate and malate as substrate (reference value: 8.0+/-1.2); summary of the method: as §1
Rattus norvegicus [28] = species on record: Rattus norvegicus; assay: Effect on mitochondrial respiratory chain in Wistar rat heart mitochondria assessed as increase in state 2 respiratory rate using palmitoyl-L-carnitine and malate as substrate at 5 ng/mL; summary of the method: as §1
Rattus norvegicus [29] = species on record: Rattus norvegicus; assay: Effect on mitochondrial respiratory chain in Wistar rat heart mitochondria assessed as ratio of respiratory rate in presence of ADP and cytochrome c to respiratory rate in presence of ADP using palmitoyl-L-carnitine and malate as substrate (reference value: 1.3+/-0.1); summary of the method: as §1
Rattus norvegicus [30] = species on record: Rattus norvegicus; assay: Effect on mitochondrial respiratory chain in Wistar rat heart mitochondria assessed as complex-1 dependent state 2 respiratory rate per mg protein using pyruvate and malate as substrate at 1.6 ng/mL; summary of the method: as §1
Rattus norvegicus [31] = species on record: Rattus norvegicus; assay: Effect on mitochondrial respiratory chain in Wistar rat heart mitochondria assessed as respiratory rate per mg protein using pyruvate and malate as substrate (reference value: 52 +/- 7 nmol/min); summary of the method: as §1
Rattus norvegicus [32] = species on record: Rattus norvegicus; assay: Effect on mitochondrial respiratory chain in Wistar rat heart mitochondria assessed as increase in state 2 respiratory rate per mg protein using succinate and amytal sodium as substrate at 5 ng/mL; summary of the method: as §1
Rattus norvegicus [33] = species on record: Rattus norvegicus; assay: Effect on mitochondrial respiratory chain in Wistar rat heart mitochondria assessed as respiratory rate per mg protein using succinate and amytal sodium as substrate (reference value: 238+/-39 nmol/min); summary of the method: as §1
Rattus norvegicus [34] = species on record: Rattus norvegicus; assay: Effect on mitochondrial respiratory chain in Wistar rat heart mitochondria assessed as increase in state 3 respiration rate using pyruvate and malate as substrate in presence ADP at 50 to 200 ng/mL; summary of the method: as §1
Rattus norvegicus [35] = species on record: Rattus norvegicus; assay: Effect on mitochondrial respiratory chain in Wistar rat heart mitochondria assessed as state 3 respiratory rate using pyruvate and malate as substrate at 5 ng/mL; summary of the method: as §1
Rattus norvegicus [36] = species on record: Rattus norvegicus; assay: Effect on mitochondrial respiratory chain in rat heart mitochondria assessed as stimulation of state 2 respiration rate 12.6 ng/mL
Rattus norvegicus [37] = species on record: Rattus norvegicus; assay: Effect on mitochondrial respiratory chain in Wistar rat heart mitochondria assessed as complex-1 dependent state 2 respiratory rate per mg protein using pyruvate and malate as substrate at 5 ng/mL; summary of the method: as §1
Rattus norvegicus [38] = species on record: Rattus norvegicus; assay: Effect on mitochondrial respiratory chain in Wistar rat heart mitochondria assessed as respiratory rate per mg protein using palmitoyl-L-carnitine and malate as substrate (reference value: 85+/-4 nmol/min); summary of the method: as §1
Rattus norvegicus [39] = species on record: Rattus norvegicus; assay: Effect on mitochondrial respiratory chain in rat heart mitochondria assessed as stimulation of state 2 respiration rate 4.9 ng/mL
Rattus norvegicus [40] = species on record: Rattus norvegicus; assay: Effect on mitochondrial respiratory chain in Wistar rat heart mitochondria assessed as decrease in respiratory control index at 50 to 200 ng/mL; set-up: scale not given: the % may be the effect or the level left; summary of the method: as §1
Rattus norvegicus [41] = species on record: Rattus norvegicus; assay: Effect on mitochondrial respiratory chain in Wistar rat heart mitochondria assessed as respiratory rate per mg protein using palmitoyl-L-carnitine and malate as substrate in presence of ADP (reference value: 436+/-54 nmol/min); summary of the method: as §1

Compound: C[C@H]1[C@H](C)CC[C@]2(C(=O)O)CC[C@]3(C)C(=CC[C@@H]4[C@@]5(C)CC[C@H](O)C(C)(C)[C@@H]5CC[C@]43C)[C@H]12 [URSOLIC ACID]
- Ratio (Rattus norvegicus [1]): 4.4
- Activity (Rattus norvegicus [2]): inactive
- Activity (Rattus norvegicus [3]): 279 nmol/min
- Activity (Rattus norvegicus [4]): 11%
- Activity (Rattus norvegicus [5]): 92 nmol/min
- Activity (Rattus norvegicus [6]): Dose-dependent effect
- EC50 [7]: 4.1 ng/mL (≈ 8.98 nM)
- Activity (Rattus norvegicus [8]): 11%
- Activity (Rattus norvegicus [9]): 17%
- Activity (Rattus norvegicus [10]): 11%
- Activity (Rattus norvegicus [11]): 599 nmol/min
- Activity (Rattus norvegicus [12]): 70%
- Activity (Rattus norvegicus [13]): 49.5%
- Ratio (Rattus norvegicus [14]): 1.5
- Activity (Rattus norvegicus [15]): 28%
- Activity (Rattus norvegicus [16]): inactive
- Ratio (Rattus norvegicus [17]): 2
- Activity (Rattus norvegicus [18]): 15%
- Activity (Rattus norvegicus [19]): 90 nmol/min
- Activity (Rattus norvegicus [20]): 10%
- Activity (Rattus norvegicus [21]): 55.6%
- Activity (Rattus norvegicus [22]): 374 nmol/min
- Activity (Rattus norvegicus [23]): inactive
- Activity (Rattus norvegicus [24]): 299 nmol/min
- Ratio (Rattus norvegicus [25]): 1.5
- Activity (Rattus norvegicus [26]): 40%
- Ratio (Rattus norvegicus [27]): 4.8
- Activity (Rattus norvegicus [28]): 10%
- Ratio (Rattus norvegicus [29]): 1.2
- Activity (Rattus norvegicus [30]): 70 nmol/min
- Activity (Rattus norvegicus [31]): 61 nmol/min
- Activity (Rattus norvegicus [32]): 26%
- Activity (Rattus norvegicus [33]): 238 nmol/min
- Activity (Rattus norvegicus [34]): inactive
- Activity (Rattus norvegicus [35]): inactive
- Activity (Rattus norvegicus [36]): 11%
- Activity (Rattus norvegicus [37]): 78 nmol/min
- Activity (Rattus norvegicus [38]): 82 nmol/min
- Activity (Rattus norvegicus [39]): 11%
- Activity (Rattus norvegicus [40]): 45%
- Activity (Rattus norvegicus [41]): 403 nmol/min
